{"source": "paper PMC7254805", "about": "(ACS Omega, 2020)", "key": {"HCV NS3/4A protease": {"molecular_target": "HCV NS3/4A protease (Hepatitis C virus, UniProt P26662)", "sequence (P26662 1027-1208, other chains not shown)": "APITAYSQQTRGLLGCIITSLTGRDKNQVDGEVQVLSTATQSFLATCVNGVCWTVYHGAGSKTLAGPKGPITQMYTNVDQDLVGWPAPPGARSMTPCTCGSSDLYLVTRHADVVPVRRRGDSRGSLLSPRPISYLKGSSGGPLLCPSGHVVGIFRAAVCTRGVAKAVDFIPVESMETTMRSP", "test": "HCV NS3/4A protease fluorimetric activity assay", "format": "biochemical", "summary_of_the_method": "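Purified single-chain NS3/4A (scNS3/4A, 0.1 μM) is pre-incubated with test compound, then purified EGFP-NS5A/B-CBD fusion substrate (0.5 μM) is added for 1 h at 37 °C. Cellulose slurry stops the reaction; after centrifugation, supernatant fluorescence is read at 484/538 nm. Compounds are screened at 50 μM, with dose response over 10–100 μM. Activity is relative to a no-compound reaction (100%); telaprevir is the positive control.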"}, "trypsin": {"molecular_target": "trypsin (Sus scrofa, UniProt P00761)", "sequence (P00761 9-231)": "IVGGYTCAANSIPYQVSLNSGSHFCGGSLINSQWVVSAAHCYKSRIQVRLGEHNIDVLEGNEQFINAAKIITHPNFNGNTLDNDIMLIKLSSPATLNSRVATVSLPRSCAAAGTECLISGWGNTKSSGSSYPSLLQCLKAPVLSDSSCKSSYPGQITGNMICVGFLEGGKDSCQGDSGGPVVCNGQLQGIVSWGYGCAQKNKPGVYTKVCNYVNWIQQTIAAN", "test": "Cellular serine protease", "format": "biochemical", "conditions": "up to 250 μM", "summary_of_the_method": "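Trypsin is pre-incubated with increasing test compound concentrations, then FITC-labelled casein substrate is added for 1 h at 37 °C. The reaction is stopped with trichloroacetic acid (6.1 N) and centrifuged. Supernatant fluorescence is read at excitation 485 nm and emission 538 nm. Activity is expressed relative to a no-compound reaction (100%); G. max trypsin inhibitor is the positive control.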"}, "Huh7.5 cells": {"test_system": "Huh7.5 cells", "test": "Cell viability MTT assay", "format": "cell-based", "conditions": "up to 5 mM", "summary_of_the_method": "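Huh7.5 cells are seeded at 2 × 10^4 per well in DMEM with 10% serum and incubated overnight at 37 °C. After 12 h, cells are treated with a range of test compound concentrations, and viability is read by MTT. Untreated cells serve as control. Data are mean ± SD of three independent experiments; CC50 is taken from the dose response.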"}, "[1]": {"test_system": "Huh7 cells harboring HCV monocistronic replicon genotype 2a (Rep2a)", "test": "HCV replication assay in Rep2a cell line", "format": "cell-based, HCV genotype 2a", "conditions": "at 250 μM, compared with Telaprevir"}, "BALB/c mice [2]": {"test_system": "BALB/c mice", "test": "Acute oral toxicity in mice", "format": "in vivo", "conditions": "for maximum acute tolerance dose: BALB/c mice"}, "BALB/c mice [3]": {"test_system": "BALB/c mice", "test": "Sub-acute", "format": "in vivo", "summary_of_the_method": "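Sub-acute oral toxicity per OECD 407 in BALB/c mice. Test compounds are given orally daily for 28 consecutive days at 1000 or 500 mg/kg b. wt/day, in water or PEG-400. Vehicle controls receive water or PEG-400 at 200 μL/day/mouse. Body weight, food and water intake, behaviour and toxicity signs are recorded. Liver sections (5 μm) are H&E-stained for light microscopy.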"}, "[4]": {"test": "Oral bioavailability in mice, plasma RP-HPLC", "format": "in vivo, BALB/c mice"}, "Aqueous solubility": {"test": "Aqueous solubility", "format": "physicochemical", "conditions": "water"}, "[5]": {"conditions": "BALB/c, mouse, plasma, po, 500 mg/kg"}}, "note": "Entries after “also recorded” stand apart in the source; their conditions may differ."}
{"smiles": "COc1ccc(CC(CC(=O)O)C(=O)O)cc1OC", "note": "(centres unmarked) [D8, 2-(3,4-Dimethoxybenzyl)succinic Acid]", "values": [{"measurement": "IC50", "setting": "HCV NS3/4A protease", "result": "< 10", "unit": "µM"}, {"measurement": "IC90", "setting": "HCV NS3/4A protease", "result": 50, "unit": "µM"}, {"measurement": "inhibition of trypsin activity", "setting": "trypsin", "result": "did not show an inhibition; also recorded: does not occur even at 250 μM"}, {"measurement": "cellular toxicity", "setting": "Huh7.5 cells", "result": "did not induce any toxicity; also recorded: no perceptible cellular toxicity"}, {"measurement": "reduction in HCV negative strand synthesis", "setting": "[1]", "result": "matching that of the inhibition by Telapravir"}, {"measurement": "liver histology", "setting": "BALB/c mice [2]; maximum acute tolerance dose 4000 mg/kg b. wt p.o, vs water control", "result": "normal histoarchitecture"}, {"measurement": "death of mice", "setting": "BALB/c mice [2]; oral, 5000 mg/kg b. wt", "result": 40, "unit": "%"}, {"measurement": "death of mice", "setting": "BALB/c mice [2]; oral, 5250 mg/kg b. wt", "result": 100, "unit": "%"}, {"measurement": "maximum acute tolerance dose", "setting": "BALB/c mice [2]; oral", "result": 4000, "unit": "mg/kg b. wt"}, {"measurement": "tolerance dose relative to phyllanthin", "setting": "BALB/c mice [2]; oral, D8 4000 vs phyllanthin 1500 mg/kg", "result": "~2.5", "unit": "times"}, {"measurement": "changes in general behavior and body weights", "setting": "BALB/c mice [3]; 1000 mg/kg b. wt/day oral, 28 consecutive days", "result": "did not exhibit any undesirable changes"}, {"measurement": "liver histology", "setting": "BALB/c mice [3]; 1000 mg/kg b. wt/day oral, 28 days", "result": "normal histology"}, {"measurement": "plasma concentration after 2 h", "setting": "[4]; 500 mg/kg p.o", "result": 595, "unit": "μg mL^–1"}, {"measurement": "Cmax", "setting": "[4]; [5]", "result": "~595", "unit": "µg/mL"}, {"measurement": "Tmax", "setting": "[4]; [5]", "result": 1, "unit": "h"}, {"measurement": "half-life", "setting": "[4]; [5]", "result": 2, "unit": "h"}]}
{"smiles": "COC[C@@H](Cc1ccc(OC)c(OC)c1)[C@@H](COC)Cc1ccc(OC)c(OC)c1", "note": "[phyllanthin, reference compound]", "values": [{"measurement": "IC50", "setting": "HCV NS3/4A protease", "result": "~50", "unit": "µM"}, {"measurement": "death of mice", "setting": "BALB/c mice [2]; oral, 2000 mg/kg b. wt", "result": 100, "unit": "%"}, {"measurement": "maximum acute tolerance dose", "setting": "BALB/c mice [2]; oral", "result": 1500, "unit": "mg/kg b. wt"}, {"measurement": "changes in general behavior and body weights", "setting": "BALB/c mice [3]; 500 mg/kg b. wt/day oral in PEG-400, 28 consecutive days", "result": "did not exhibit any undesirable changes"}, {"measurement": "bioavailability (plasma, up to 24 h)", "setting": "[4]; 500 mg/kg b. wt p.o", "result": "could not observe any bioavailability"}, {"measurement": "absorbed concentration in plasma", "setting": "[4]; 1500 mg/kg b. wt p.o", "result": "very low concentration"}, {"measurement": "solubility", "setting": "Aqueous solubility", "result": 250, "unit": "µg/mL"}]}
